# Measured values as given in article PMC3313004 (Molecular Microbiology, 2012).
# How the values were obtained:
# [1] = tested on: TcdBHV; assay: In vitro TcdB autoprocessing assay; type: biochemical, Clostridium difficile BI17
# [2] = target: T1, TcdBHIST (Clostridioides difficile, UniProt P18177); assay: In vitro TcdB autoprocessing assay; type: biochemical, Clostridium difficile 10463
# [3] = target: T1, TcdBHIST; assay: AWP19 probe labeling of TcdB; type: biochemical, Clostridium difficile 10463; conditions: 1 h IP6, then AWP19 in 10-fold molar excess
# [4] = tested on: TcdBHV; assay: AWP19 probe labeling of TcdB; type: biochemical, Clostridium difficile BI17; conditions: 1 h IP6, then AWP19 in 10-fold molar excess
# [5] = target: T1, TcdBHIST
# [6] = tested on: TcdBHV treated CHO-K1 cells; assay: Inactivation of TcdB in cell culture; type: cell-based; conditions: TcdBHV pre-incubated with 100 µM inhibitor; 24 hrs
# Outline: (§1)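 CHO-K1 cells were seeded at 1–2 × 10^4 cells/well in F12-K medium with 10% FBS. Toxin at 0.037, 0.37 or 3.7 pM was preincubated for 30 min in F12-K medium with 100 µM of the CPD inhibitor Ac-GSL-AOMK, then added to wells in triplicate. Cells were kept 24 h at 37°C, 6% CO₂, and viability was read by CCK-8.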
# [7] = tested on: TcdBHIST treated CHO-K1 cells; assay: Inactivation of TcdB in cell culture; type: cell-based; conditions: TcdBHIST pre-incubated with 100 µM inhibitor; 24 hrs
# Outline: as §1
# [8] = tested on: TcdBHV; assay: In vitro inhibition of IP6-induced processing with Ac-GSL-AOMK; type: biochemical, Clostridium difficile BI17
# [9] = up to 100 µM inhibitor, 25 µM IP6, 3 independent experiments
# T1 sequence (P18177 whole entry): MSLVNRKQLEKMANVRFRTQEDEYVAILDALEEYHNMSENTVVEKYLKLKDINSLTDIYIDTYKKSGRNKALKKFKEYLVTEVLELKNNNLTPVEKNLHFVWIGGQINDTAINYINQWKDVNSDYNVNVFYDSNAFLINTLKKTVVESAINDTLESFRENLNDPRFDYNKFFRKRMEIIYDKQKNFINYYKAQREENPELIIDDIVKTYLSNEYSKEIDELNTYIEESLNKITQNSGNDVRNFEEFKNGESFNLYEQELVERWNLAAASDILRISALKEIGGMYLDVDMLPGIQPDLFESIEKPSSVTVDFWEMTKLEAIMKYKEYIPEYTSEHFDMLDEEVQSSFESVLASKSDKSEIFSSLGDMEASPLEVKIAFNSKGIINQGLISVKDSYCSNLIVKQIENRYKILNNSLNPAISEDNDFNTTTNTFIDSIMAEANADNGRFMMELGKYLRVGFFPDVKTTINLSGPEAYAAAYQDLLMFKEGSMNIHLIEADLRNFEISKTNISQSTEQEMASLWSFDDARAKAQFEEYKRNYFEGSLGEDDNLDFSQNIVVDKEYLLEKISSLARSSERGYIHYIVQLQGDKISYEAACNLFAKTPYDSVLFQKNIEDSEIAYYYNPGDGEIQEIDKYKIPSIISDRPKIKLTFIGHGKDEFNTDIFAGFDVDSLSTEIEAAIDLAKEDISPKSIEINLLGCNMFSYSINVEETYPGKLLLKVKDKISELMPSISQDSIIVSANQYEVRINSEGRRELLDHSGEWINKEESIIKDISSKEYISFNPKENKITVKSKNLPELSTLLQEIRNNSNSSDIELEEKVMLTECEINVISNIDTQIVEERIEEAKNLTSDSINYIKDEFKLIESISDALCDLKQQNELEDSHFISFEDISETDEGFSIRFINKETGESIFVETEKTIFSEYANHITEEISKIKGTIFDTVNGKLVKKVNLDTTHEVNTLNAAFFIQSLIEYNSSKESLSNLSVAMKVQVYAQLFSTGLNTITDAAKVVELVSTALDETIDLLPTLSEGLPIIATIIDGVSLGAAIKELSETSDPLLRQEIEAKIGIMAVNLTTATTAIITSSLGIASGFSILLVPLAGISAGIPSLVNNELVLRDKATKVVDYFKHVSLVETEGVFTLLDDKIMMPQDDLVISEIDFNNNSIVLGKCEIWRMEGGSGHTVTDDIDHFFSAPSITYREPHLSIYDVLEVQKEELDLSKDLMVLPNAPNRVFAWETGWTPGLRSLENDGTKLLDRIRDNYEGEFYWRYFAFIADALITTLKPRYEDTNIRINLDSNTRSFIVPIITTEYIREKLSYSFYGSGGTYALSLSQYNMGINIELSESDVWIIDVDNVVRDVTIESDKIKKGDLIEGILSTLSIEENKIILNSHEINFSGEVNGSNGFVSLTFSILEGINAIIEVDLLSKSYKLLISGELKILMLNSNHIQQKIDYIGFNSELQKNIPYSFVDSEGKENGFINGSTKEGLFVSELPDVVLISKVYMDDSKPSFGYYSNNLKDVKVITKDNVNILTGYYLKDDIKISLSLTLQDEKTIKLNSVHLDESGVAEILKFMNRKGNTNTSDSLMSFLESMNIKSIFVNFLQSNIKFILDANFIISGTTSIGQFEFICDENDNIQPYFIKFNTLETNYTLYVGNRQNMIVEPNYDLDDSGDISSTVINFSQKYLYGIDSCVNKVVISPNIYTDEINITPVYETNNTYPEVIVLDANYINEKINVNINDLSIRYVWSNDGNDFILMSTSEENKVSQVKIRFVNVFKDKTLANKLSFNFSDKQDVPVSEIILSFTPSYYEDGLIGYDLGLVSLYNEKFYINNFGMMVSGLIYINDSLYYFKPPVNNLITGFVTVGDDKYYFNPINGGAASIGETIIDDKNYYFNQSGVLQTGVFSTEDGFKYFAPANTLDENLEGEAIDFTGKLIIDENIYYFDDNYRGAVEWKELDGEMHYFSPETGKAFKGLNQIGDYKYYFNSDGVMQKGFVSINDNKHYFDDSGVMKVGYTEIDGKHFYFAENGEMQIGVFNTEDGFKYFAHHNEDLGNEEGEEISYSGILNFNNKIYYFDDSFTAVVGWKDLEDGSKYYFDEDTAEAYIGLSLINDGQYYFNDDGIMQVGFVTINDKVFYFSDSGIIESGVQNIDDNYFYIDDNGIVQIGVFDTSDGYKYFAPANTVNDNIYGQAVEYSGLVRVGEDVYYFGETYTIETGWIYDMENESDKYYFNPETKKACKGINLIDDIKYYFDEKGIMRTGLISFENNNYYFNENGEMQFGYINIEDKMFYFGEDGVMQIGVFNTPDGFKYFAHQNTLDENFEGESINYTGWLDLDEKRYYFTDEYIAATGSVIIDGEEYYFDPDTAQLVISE
molecule,measurement,setting,value
"O[C@@H](CS)[C@@H](O)CS (racemic) [DTT, Dithiothreitol]",time to maximum activation,[1]; 5 mM DTT in place of IP6,approximately 1 h
same,time to activation of processing,"[1]; 5 mM DTT in place of IP6, 90 min time-course",≤ 15 min
same,activation of processing,"[2]; 5 mM DTT, 90 min time-course",just slightly above the level of detection
"O=P(O)(O)OC1C(OP(=O)(O)O)C(OP(=O)(O)O)C(OP(=O)(O)O)C(OP(=O)(O)O)C1OP(=O)(O)O (centres unmarked) [IP6, inositol hexakisphosphate]",time to half-maximal level of proteolysis,[1]; 100 µM IP6,≤ 2 min
same,percent cleavage (autoprocessing),"[1]; 100 µM IP6, within the first hour",~80%
same,IP6 concentration at which AWP19-labeled toxin could be detected,[3],5 µM
same,IP6 concentration at which AWP19-labeled toxin could be detected,[4],5 µM
same,time to half-maximal level of proteolysis,[2]; 100 µM IP6,≤ 2 min
same,maximal processing,"[2]; 100 µM IP6, up to 60 min",under 60%
Ac-GSL-AOMK,concentration at which inhibition of IP6-induced processing was detectable,[5]; 25 µM IP6,around 12.5 µM
same,effect of inhibitor without IP6,[5]; no IP6 (data not shown),no effect
same,percent of proteolysis blocked,[5]; [9],~100%
same,protection of CHO cells from toxin,[6],not as functional
same,protection of CHO cells from toxin,[7],provided protection
same,concentration at which inhibition of IP6-induced processing was detectable,[8]; 25 µM IP6,around 12.5 µM
same,effect of inhibitor without IP6,[8]; no IP6 (data not shown),no effect
same,maximum percent inhibition of processing,[8]; [9],around 60%
